Assay results as given in the M2OR odorant receptor database.

How the values were obtained:
Details in all cases: stereoisomer not certain
OR10G2 (Homo sapiens) = molecular target: T1, OR10G2 (Homo sapiens) (UniProt Q8NGC3)
T1 sequence (whole entry): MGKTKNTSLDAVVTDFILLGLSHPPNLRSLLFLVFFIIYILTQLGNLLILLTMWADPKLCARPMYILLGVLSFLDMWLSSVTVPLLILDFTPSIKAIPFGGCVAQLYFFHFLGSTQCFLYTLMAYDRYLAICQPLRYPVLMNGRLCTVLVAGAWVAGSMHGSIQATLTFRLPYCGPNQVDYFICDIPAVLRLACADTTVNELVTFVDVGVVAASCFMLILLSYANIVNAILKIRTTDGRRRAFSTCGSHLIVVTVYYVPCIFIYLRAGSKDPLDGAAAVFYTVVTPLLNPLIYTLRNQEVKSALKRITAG
Procedure, shortened: (§1)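 Each entry records the cell line, G-protein, co-transfected protein and tags used. Methods varied with the source, often transient luciferase assays in mammalian cell lines. A receptor–molecule pair is called responsive (active) if the original authors judged its signal statistically different from baseline and non-responsive (inactive) otherwise.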

OR10G3 (Homo sapiens) = molecular target: T2, OR10G3 (Homo sapiens) (UniProt Q8NGC4)
T2 sequence (whole entry): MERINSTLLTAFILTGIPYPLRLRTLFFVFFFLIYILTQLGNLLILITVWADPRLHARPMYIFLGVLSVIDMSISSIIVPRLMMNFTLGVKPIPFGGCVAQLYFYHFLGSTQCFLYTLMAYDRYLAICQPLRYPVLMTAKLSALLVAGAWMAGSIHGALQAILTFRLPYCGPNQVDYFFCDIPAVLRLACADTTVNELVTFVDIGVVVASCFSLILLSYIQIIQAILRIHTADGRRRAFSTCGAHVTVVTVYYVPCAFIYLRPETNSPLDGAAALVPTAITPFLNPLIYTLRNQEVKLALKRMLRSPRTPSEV
Procedure, shortened: as §1

OR10G4 (Homo sapiens) = molecular target: T3, OR10G4 (Homo sapiens) (UniProt Q8NGN3)
T3 sequence (whole entry): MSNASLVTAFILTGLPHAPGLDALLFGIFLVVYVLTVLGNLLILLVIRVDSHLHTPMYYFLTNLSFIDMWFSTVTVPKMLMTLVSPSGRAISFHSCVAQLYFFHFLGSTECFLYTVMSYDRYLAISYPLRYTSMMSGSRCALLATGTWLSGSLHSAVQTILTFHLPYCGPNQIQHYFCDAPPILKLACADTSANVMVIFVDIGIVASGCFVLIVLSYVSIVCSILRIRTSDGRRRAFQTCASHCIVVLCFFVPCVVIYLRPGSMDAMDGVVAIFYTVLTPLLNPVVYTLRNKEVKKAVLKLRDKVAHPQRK
Procedure, shortened: as §1

OR10G6 (Homo sapiens) = molecular target: T4, OR10G6 (Homo sapiens) (UniProt Q8NH81)
T4 sequence (whole entry): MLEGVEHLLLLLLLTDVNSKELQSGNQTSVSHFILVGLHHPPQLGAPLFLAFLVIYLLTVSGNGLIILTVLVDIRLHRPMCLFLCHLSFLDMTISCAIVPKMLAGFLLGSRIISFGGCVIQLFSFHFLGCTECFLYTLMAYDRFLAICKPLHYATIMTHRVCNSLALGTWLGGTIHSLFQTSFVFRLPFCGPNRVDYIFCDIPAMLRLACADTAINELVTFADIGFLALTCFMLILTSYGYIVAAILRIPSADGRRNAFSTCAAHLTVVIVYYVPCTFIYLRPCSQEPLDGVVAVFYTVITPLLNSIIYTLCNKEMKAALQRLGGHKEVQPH
Procedure, shortened: as §1

OR10G7 (Homo sapiens) = molecular target: T5, OR10G7 (Homo sapiens) (UniProt Q8NGN6)
T5 sequence (whole entry): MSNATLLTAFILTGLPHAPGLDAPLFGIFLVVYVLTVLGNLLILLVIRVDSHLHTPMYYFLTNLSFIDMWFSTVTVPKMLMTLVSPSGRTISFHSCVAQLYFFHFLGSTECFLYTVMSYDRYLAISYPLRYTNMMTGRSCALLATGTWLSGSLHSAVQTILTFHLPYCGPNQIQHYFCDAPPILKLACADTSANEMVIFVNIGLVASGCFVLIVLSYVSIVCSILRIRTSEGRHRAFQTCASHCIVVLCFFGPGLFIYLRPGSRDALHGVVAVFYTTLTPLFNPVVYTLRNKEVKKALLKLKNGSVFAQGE
Procedure, shortened: as §1

OR10G8 (Homo sapiens) = molecular target: T6, OR10G8 (Homo sapiens) (UniProt Q8NGN5)
T6 sequence (whole entry): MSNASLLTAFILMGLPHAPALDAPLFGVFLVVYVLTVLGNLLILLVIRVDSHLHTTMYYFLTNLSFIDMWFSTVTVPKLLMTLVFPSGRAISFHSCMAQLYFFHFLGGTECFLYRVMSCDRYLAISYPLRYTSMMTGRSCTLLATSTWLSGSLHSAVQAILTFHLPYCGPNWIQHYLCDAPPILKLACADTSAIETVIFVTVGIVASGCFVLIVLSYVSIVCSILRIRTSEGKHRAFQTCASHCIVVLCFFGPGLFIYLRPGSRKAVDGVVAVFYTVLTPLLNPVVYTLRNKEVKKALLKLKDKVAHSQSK
Procedure, shortened: as §1

OR10G9 (Homo sapiens) = molecular target: T7, OR10G9 (Homo sapiens) (UniProt Q8NGN4)
T7 sequence (whole entry): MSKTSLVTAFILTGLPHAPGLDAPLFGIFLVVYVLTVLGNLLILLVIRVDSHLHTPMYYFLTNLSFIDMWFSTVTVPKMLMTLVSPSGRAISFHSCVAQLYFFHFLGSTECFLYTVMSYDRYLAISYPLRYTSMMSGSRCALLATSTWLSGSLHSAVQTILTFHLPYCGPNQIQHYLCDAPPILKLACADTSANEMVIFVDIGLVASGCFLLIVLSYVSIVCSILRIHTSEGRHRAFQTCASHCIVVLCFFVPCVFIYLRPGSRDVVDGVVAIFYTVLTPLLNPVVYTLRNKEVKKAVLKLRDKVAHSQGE
Procedure, shortened: as §1

OR10H1 (Homo sapiens) = molecular target: T8, OR10H1 (Homo sapiens) (UniProt Q9Y4A9)
T8 sequence (whole entry): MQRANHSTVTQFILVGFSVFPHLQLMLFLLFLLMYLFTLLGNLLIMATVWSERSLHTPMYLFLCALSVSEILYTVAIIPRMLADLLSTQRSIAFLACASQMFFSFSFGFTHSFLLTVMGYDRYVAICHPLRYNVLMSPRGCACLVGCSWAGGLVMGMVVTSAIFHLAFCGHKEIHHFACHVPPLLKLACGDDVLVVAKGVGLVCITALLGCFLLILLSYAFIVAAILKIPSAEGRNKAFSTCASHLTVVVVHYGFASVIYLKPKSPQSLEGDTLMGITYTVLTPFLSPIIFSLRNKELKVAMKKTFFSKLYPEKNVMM
Procedure, shortened: as §1

OR10H2 (Homo sapiens) = molecular target: T9, OR10H2 (Homo sapiens) (UniProt O60403)
T9 sequence (whole entry): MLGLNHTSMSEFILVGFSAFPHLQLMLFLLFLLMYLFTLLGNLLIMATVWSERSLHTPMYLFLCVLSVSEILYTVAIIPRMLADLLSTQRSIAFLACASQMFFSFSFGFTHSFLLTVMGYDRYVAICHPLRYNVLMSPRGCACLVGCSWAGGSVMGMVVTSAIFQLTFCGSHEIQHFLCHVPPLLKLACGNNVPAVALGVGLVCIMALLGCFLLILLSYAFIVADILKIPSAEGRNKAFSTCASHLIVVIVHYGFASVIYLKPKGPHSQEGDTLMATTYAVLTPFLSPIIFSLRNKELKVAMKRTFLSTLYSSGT
Procedure, shortened: as §1

Measured: odorant receptor agonist call

CCC(S)C(C)CO (centres undefined)
inactive: all assays above
